Laboratory results as given in ChEMBL document CHEMBL4014329, “Selective Inhibition of Escherichia coli RNA and DNA Topoisomerase I by Hoechst 33258 Derived Mono- and Bisbenzimidazoles” (J Med Chem, 2017).
pIC50: −log10 of the molar value. Values after ≈ are worked out from the molar mass of the structure shown. Active and inactive are the calls of the source. No cut-off for these calls is given here.

How the values were obtained:
DNA topoisomerase 1 = target: T1, DNA topoisomerase 1 (Homo sapiens, UniProt P11387); experiment: Inhibition of human DNA topoisomerase 1 using plasmid pBAD-GFPuv as substrate after 30 mins by agarose gel electrophoresis
T1 sequence (P11387 whole entry): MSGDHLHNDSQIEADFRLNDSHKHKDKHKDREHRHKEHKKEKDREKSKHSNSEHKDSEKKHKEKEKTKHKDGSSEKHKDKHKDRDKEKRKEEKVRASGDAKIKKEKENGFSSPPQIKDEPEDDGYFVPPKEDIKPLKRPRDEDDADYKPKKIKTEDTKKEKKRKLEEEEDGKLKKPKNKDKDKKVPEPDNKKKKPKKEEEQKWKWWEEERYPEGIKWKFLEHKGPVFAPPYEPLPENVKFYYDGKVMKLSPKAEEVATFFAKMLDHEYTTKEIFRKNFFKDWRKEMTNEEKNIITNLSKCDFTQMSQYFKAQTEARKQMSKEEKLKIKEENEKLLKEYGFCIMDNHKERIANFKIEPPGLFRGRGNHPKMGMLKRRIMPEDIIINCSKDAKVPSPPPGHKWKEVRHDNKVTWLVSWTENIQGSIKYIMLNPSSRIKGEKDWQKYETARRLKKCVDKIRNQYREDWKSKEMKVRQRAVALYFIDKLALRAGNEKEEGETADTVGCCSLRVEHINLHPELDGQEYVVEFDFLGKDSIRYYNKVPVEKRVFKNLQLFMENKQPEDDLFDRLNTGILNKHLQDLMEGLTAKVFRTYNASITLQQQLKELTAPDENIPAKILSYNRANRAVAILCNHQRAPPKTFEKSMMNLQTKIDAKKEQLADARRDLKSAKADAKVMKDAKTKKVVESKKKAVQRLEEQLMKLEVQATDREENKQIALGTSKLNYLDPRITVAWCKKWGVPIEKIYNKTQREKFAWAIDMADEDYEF

Pseudomonas aeruginosa = experiment: Antibacterial activity against Pseudomonas aeruginosa ATCC 27853 after 24 hrs by microbroth dilution method; type: functional; conditions: ATCC 27853, 24 h
Procedure, shortened: (§1)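 Microbroth dilution per CLSI guidelines. Organisms grown in Mueller−Hinton broth at 37 °C with shaking to log phase, pelleted, resuspended in 0.85% saline to OD625 0.1. Final inoculum 5 × 10^5 CFU/mL; triplicate; 24 h at 37 °C. OD625 read; MIC = lowest concentration completely inhibiting growth versus untreated controls.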

Klebsiella pneumoniae = experiment: Antibacterial activity against Klebsiella pneumoniae NR15410 after 24 hrs by microbroth dilution method; type: functional; conditions: NR15410, 24 h; procedure, shortened: as §1
[1] = tested on: Staphylococcus epidermidis; experiment: Antibacterial activity against Staphylococcus epidermidis ATCC 12384 after 24 hrs by microbroth dilution method; type: functional; conditions: ATCC 12384, 24 h; procedure, shortened: as §1
Staphylococcus aureus [2] = experiment: Antibacterial activity against Staphylococcus aureus ATCC 29213 after 24 hrs by microbroth dilution method; type: functional; conditions: ATCC 29213, 24 h; procedure, shortened: as §1
[3] = Binding affinity to dA60.dT60 B-DNA duplex (unknown origin) assessed as change in melting temperature at 10 uM by UV-vis spectrophotometric analysis
Procedure, shortened: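 UV melting of dA60·dT60 at 1 μM/duplex with compound at 10 μM. Buffer 10 mM sodium cacodylate, 0.1 mM EDTA, 100 mM NaCl, pH 7.0; duplex pre-annealed from 95 °C. Compound stocks in DMSO diluted into buffer. Heating at 0.2 °C/min, monitored at 260 nm, points every 1.0 °C; Tm taken from derivatives.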

Shigella flexneri = experiment: Antibacterial activity against Shigella flexneri 2457NR517 after 24 hrs by microbroth dilution method; type: functional; conditions: 2457NR517, 24 h
Procedure, shortened: (§2)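 Mueller-Hinton broth cultures grown at 37 °C with shaking to log phase, pelleted, resuspended in 0.85% saline to OD625 0.1. Broth microdilution per CLSI guidelines, final inoculum 5 × 10^5 CFU/mL, in triplicate, 24 h at 37 °C. Growth read as OD625. MIC is the lowest concentration giving complete growth inhibition versus untreated controls.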

Citrobacter freundii = experiment: Antibacterial activity against Citrobacter freundii 4747CFAA after 24 hrs by microbroth dilution method; type: functional; procedure, shortened: as §1
Enterococcus faecium = experiment: Antibacterial activity against Enterococcus faecium BM4105RF after 24 hrs by microbroth dilution method; type: functional; procedure, shortened: as §2
Staphylococcus aureus [4] = experiment: Antibacterial activity against methicillin-resistant Staphylococcus aureus 33591 after 24 hrs by microbroth dilution method; type: functional; conditions: Staphylococcus aureus, 33591, 24 h; procedure, shortened: as §2
[5] = Binding affinity to dA60.dT60 B-DNA duplex (unknown origin) assessed as induction of biphasic transition at <5 uM by UV-vis spectrophotometric analysis
Enterobacter cloacae = experiment: Antibacterial activity against Enterobacter cloacae ATCC 13047 after 24 hrs by microbroth dilution method; type: functional; conditions: ATCC 13047, 24 h; procedure, shortened: as §1
Escherichia coli [6] = experiment: Antibacterial activity against Escherichia coli ATCC 25922 after 24 hrs by microbroth dilution method; type: functional; conditions: ATCC 25922, 24 h; procedure, shortened: as §1
Staphylococcus aureus [7] = experiment: Antibacterial activity against Staphylococcus aureus ATCC 33591 after 24 hrs by microbroth dilution method; type: functional; conditions: ATCC 33591, 24 h; procedure, shortened: as §1
Escherichia coli [8] = experiment: Antibacterial activity against Escherichia coli K-12 after 24 hrs by microbroth dilution method; type: functional; conditions: K-12, 24 h; procedure, shortened: as §1
Acinetobacter baumannii = experiment: Antibacterial activity against Acinetobacter baumannii ATCC 19606 after 24 hrs by microbroth dilution method; type: functional; conditions: ATCC 19606 = CIP 70.34 = JCM 6841, 24 h; procedure, shortened: as §1
Enterococcus faecalis = experiment: Antibacterial activity against Enterococcus faecalis ATCC 29212 after 24 hrs by microbroth dilution method; type: functional; conditions: ATCC 29212, 24 h; procedure, shortened: as §1
Staphylococcus aureus [9] = experiment: Antibacterial activity against methicillin-resistant Staphylococcus aureus A960649 after 24 hrs by microbroth dilution method; type: functional; conditions: A960649, 24 h; procedure, shortened: as §2
[10] = Inhibition of Escherichia coli DNA topoisomerase 1 using plasmid pBAD-GFPuv as substrate after 15 mins by agarose gel electrophoresis
Procedure, shortened: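 E. coli topoisomerase I at 6 nM relaxing 150 ng supercoiled pBAD-GFPuv. 15 min at 37 °C, phenol-stopped, 1% agarose gel, ethidium stain. IC50 is the concentration leaving 50% DNA supercoiled; three independent determinations.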

Escherichia coli [11] = experiment: Inhibition of Escherichia coli RNA topoisomerase 1 using circular RNA as substrate up to 50 uM after 1.5 hrs by SDS-PAGE analysis
Procedure, shortened: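 10 nM E. coli topoisomerase I premixed with reaction buffer and inhibitor diluted in DMSO, then circular RNA substrate added; 1.5 h incubation. Stopped with proteinase K/SDS/EDTA buffer. Trefoil RNA knot product separated from circular substrate on 15% TBE−urea gels and detected by phosphorimaging. DMSO-only control included.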

DU-145 = experiment: Cytotoxicity against human DU145 cells after 48 hrs by SRB assay; type: cell-based; conditions: human, du-145, 48 h
Procedure, shortened: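 Cells cultured per ATCC protocols, seeded and grown 24 h (37 °C, 5% CO2), then treated in triplicate at final 20, 10, 5, 2.5, 1.25, 0.625 and 0.0625 μM for 48 h. Fixed with cold TCA (16% final, 4 °C, 1 h), stained with SRB in 1% acetic acid, dye solubilized in 10 mM Tris base, A560 read. IC50 derived; study in duplicate.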

Escherichia coli [12] = experiment: Inhibition of Escherichia coli DNA gyrase using relaxed plasmid pBAD-GFPuv as substrate after 30 mins by agarose gel electrophoresis

Row | Compound | MIC (Pseudomonas aeruginosa) [µg/mL] | MIC (Klebsiella pneumoniae) [µg/mL] | MIC [1] [µg/mL] | MIC (Shigella flexneri) [µg/mL] | MIC (Citrobacter freundii) [µg/mL] | MIC (Enterococcus faecium) [µg/mL] | MIC (Staphylococcus aureus [4]) [µg/mL] | MIC (Enterobacter cloacae) [µg/mL] | MIC (Escherichia coli [6]) [µg/mL] | MIC (Acinetobacter baumannii) [µg/mL] | MIC (Staphylococcus aureus [9]) [µg/mL] | inhibition (Escherichia coli [11]) | further results
1 | CN1CCN(c2ccc3nc(-c4ccc(OCc5cn(CCCCN=[N+]=[N-])nn5)cc4)[nH]c3c2)CC1 | 16 (≈ 32.9 µM) | > 32 | > 32 | > 32 | > 32 | > 32 | > 32 | > 32 | 16 (≈ 32.9 µM) | > 32 | > 32 | inactive | pIC50 (DNA topoisomerase 1): < 4.30; MIC (Staphylococcus aureus [2]): 16 to 32 µg/mL (≈ 32.9 to 65.8 µM); ΔTm [3]: 0.5 °C; Activity [5]: Active; MIC (Staphylococcus aureus [7]): 16 µg/mL (≈ 32.9 µM); MIC (Escherichia coli [8]): 16 µg/mL (≈ 32.9 µM); MIC (Enterococcus faecalis): 16 to 32 µg/mL (≈ 32.9 to 65.8 µM); pIC50 [10]: 4.67
2 | C#CCCCCOc1ccc(-c2nc3ccc(-c4nc5ccc(N6CCN(C)CC6)cc5[nH]4)cc3[nH]2)cc1 | 16 (≈ 31.7 µM) | > 32 | 1 to 2 (≈ 1.98 to 3.96 µM) | 8 (≈ 15.9 µM) | > 32 | 1 to 2 (≈ 1.98 to 3.96 µM) | 4 (≈ 7.93 µM) | > 32 | 8 to 16 (≈ 15.9 to 31.7 µM) | 16 (≈ 31.7 µM) | 4 (≈ 7.93 µM) | inactive | Activity (DU-145): Toxic; inhibition (Escherichia coli [12]): inactive
